One experiment has as its system HL-60. In words: Compound (1 x 10e-4 M) was evaluated in vitro for its ability to inhibit the growth of the human promyelocytic leukemia HL-60; Inactive until maximum tested concentration of 1xe-4 M. The format is functional, cell-based.
Experiment [1] is filed under the species Homo sapiens. Kind of experiment: Compound (1 x 10e-4 M) was evaluated in vitro for its ability to inhibit the growth of the human epidermoid carcinoma KB; Inactive until maximum tested concentration of 1xe-4 M. Format: functional.
The next experiment deals with L1210. In words: Compound (1 x 10e-4 M) was evaluated in vitro for its ability to inhibit the growth of the murine leukemia L1210; Inactive until maximum tested concentration of 1xe-4 M. The format is functional, cell-based. As to conditions: Mus musculus.
For the next experiment, the system named is P388. In words: Compound (1 x 10e-4 M) was evaluated in vitro for its ability to inhibit the growth of the murine leukemia P388; Inactive until maximum tested concentration of 1xe-4 M. Format: functional, cell-based. As to conditions: Mus musculus.
The species entered for experiment [2] is Homo sapiens. Kind of experiment: Compound (1 x 10e-4 M) was evaluated in vitro for its ability to inhibit the growth of the human epidermoid carcinoma KB. The format is functional. Put shortly: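 KB cells in exponential growth, in RPMI-1640 with antibiotics, 3 mM glutamine, 10 mM HEPES and 5% heat-inactivated newborn calf serum. Seeded at 5 × 10³ cells/well and exposed in quadruplicate to compound (DMSO ≤0.5% final), up to a maximum of 1×10^-4 M, for 48 h at 37 °C. [¹²⁵I]-5-iodo-2'-deoxyuridine plus 5-fluoro-2'-deoxyuridine then added for 18 h. Cells trypsin/EDTA-detached, filter-harvested and γ-counted. Inhibition expressed as % of control incorporation.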

Active and inactive are the calls of the source. The calls are words filed in the database; no cut-off is given here.

Consider `Nc1nccc2c1ccn2[C@@H]1O[C@H](CO)[C@@H](O)[C@H]1O`, for which the ID50 entry in the experiment on HL-60, in the experiment listed under Homo sapiens [1], in the experiment on L1210 and with P388 was “Inactive until maximum tested concentration of 1xe-4 M” each time.

As for `Nc1nc(Cl)cc2c1ccn2[C@H]1C[C@H](O)[C@@H](CO)O1`, the ID50 entry in the experiment on HL-60, in the experiment listed under Homo sapiens [1], in the experiment on L1210 and with P388 was “Inactive until maximum tested concentration of 1xe-4 M” in each case.

In the experiment listed under Homo sapiens [2], `Nc1ncnc2c1ccn2[C@@H]1O[C@H](CO)[C@@H](O)[C@H]1O` showed an ID50 of 52 nM.

In the case of `Nc1nc(Cl)cc2c1ccn2[C@@H]1O[C@H](CO)[C@@H](O)[C@H]1O`, the ID50 result in the experiment with HL-60, in the experiment listed under Homo sapiens [1], in the experiment on L1210 and in the experiment on P388 was “Inactive until maximum tested concentration of 1xe-4 M” throughout.

For the compound `Nc1nccc2c1ccn2[C@H]1C[C@H](O)[C@@H](CO)O1`, the ID50 result in the experiment with HL-60, in the experiment listed under Homo sapiens [1], in the experiment with L1210 and in the experiment on P388 was “Inactive until maximum tested concentration of 1xe-4 M” in each case.

The values above are taken from ChEMBL document CHEMBL1124515, “3,7-Dideazapurine nucleosides. Synthesis and antitumor activity of 1-deazatubercidin and 2-chloro-2'-deoxy-3,7-dideazaadenosine” (1989).
